Assay results gathered from unrelated publications.
Each line is one published result; the experiments were not run side by side.

Structure (SMILES) | target | test | setting | measurement | value
Cc1nn(C)cc1-c1nc2c(N3CCN(Cc4ccc(Cl)cc4)CC3)c(Cl)cnc2[nH]1 | Tyrosine-protein kinase ABL1, non-phosphorylated (ABL1, Homo sapiens, UniProt P00519, F317L) | binding, competition with immobilised ligand | 1 µM | remaining binding | 100%
Nc1ncc(-c2nc(N3CCOCC3)nc(N3CCOCC3)n2)c(C(F)F)n1 | Androgen receptor (AR, Homo sapiens, UniProt P10275) | cell-free assay, radioligand | 10 µM | remaining signal | 89.3%
CNCCN1CCC(OCc2ccccc2)CC1 | Protein arginine N-methyltransferase 6 (PRMT6, Homo sapiens, UniProt Q96LA8) | thermal stability, DSF | 200 µM | ΔTm | 11.3 °C
CC[C@@H]1CN2CC[C@@]3(O)C(=Nc4cccc(C)c43)[C@@H]2C[C@@H]1/C(=C\OC)C(=O)OC | Delta-type opioid receptor (OPRD1, Homo sapiens, UniProt P41143) | β-arrestin recruitment, agonist | – | Emax | > 100%
C#Cc1n[nH]c2c(-c3cn(C(C)c4ccccn4)c(=O)[nH]c3=O)cc(F)cc12 (stereo not shown) | Insulin-like growth factor 1 receptor (IGF1R, Homo sapiens, UniProt P08069) | enzyme activity, inhibitor | 1 µM | inhibition | -0.9%
Cn1cc(-c2cc(F)cc(N3CCn4c(cc5c4CCCC5)C3=O)c2CO)cc(Nc2ccc(N3CCN(C4COC4)CC3)cn2)c1=O | Tyrosine-protein kinase ABL1 (ABL1, Homo sapiens, UniProt P00519, T315I) | enzyme activity, inhibitor | 0.1 µM | inhibition | 4%
COc1ncccc1-c1cnn2ccc(N3CCN(C(=O)OC(C)C)CC3)nc12 | Receptor-interacting serine/threonine-protein kinase 4 (RIPK4, Homo sapiens, UniProt P57078) | binding, competition with immobilised ligand | 1 µM | remaining binding | 70%
CCN(CC)CCCC[C@H](NC(=O)[C@H](CC(C)C)NC(=O)[C@H](C)NC(=O)[C@H](Cc1ccccc1)NC(=O)c1ccc(C(C)(C)C)cc1)C(=O)N[C@@H](CO)C(=O)OC | Histone acetyltransferase p300 (EP300, Homo sapiens, UniProt Q09472) | thermal stability, DSF | 25 µM | ΔTm | 0.7 °C
O=C(O)C(F)(F)C(F)(F)C(F)(F)C(F)(F)C(F)(F)C(F)(F)C(F)(F)F | Solute carrier family 22 member 11 (SLC22A11, Homo sapiens, UniProt Q9NSA0) | transporter uptake, substrate | pH 6.8 | Km | 9.95 µM
COc1ccc(S(=O)(=O)N(CC(=O)NO)CC(C)C)cc1 | Neutrophil collagenase (MMP8, Homo sapiens, UniProt P22894) | enzyme activity, inhibitor | 0.1 µM | inhibition | 43%
